For one experiment, the system named is Dengue virus. Nature of the experiment: Inhibition of Dengue virus NS2B-NS3 protease using Abz-NleKRRS-3-(NO2)Y as substrate at 50 uM preincubated for 15 mins measured every sec for 15 mins by fluorimetric analysis.
A further experiment deals with Prothrombin (Bos taurus) (UniProt P00735). Nature of the experiment: Inhibition of bovine plasma thrombin using Boc-Val-Pro-Arg-AMC as substrate at 25 uM preincubated for 15 mins measured after 10 mins by fluorimetric assay. The method, boiled down: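 Purchased bovine plasma thrombin at 10 nM final, preincubated 15 min with 25 μM inhibitor; reaction started with 50 μM substrate. Buffer 50 mM Tris-HCl pH 7.5, 150 mM NaCl, 0.05% Tween 20. Triplicate, averaged.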

Experiment [1] deals with Escherichia coli. The experiment in a line: Inhibition of Escherichia coli MurA using PEP as substrate assessed as inorganic phosphate release at 25 uM preincubated for 10 mins measured after 60 mins […].
The subject of experiment [2] is Escherichia coli. Nature of the experiment: Inhibition of Escherichia coli MetAP at 10 uM after 15 mins by fluorescence analysis.

Structures are written as SMILES. Calls of active or inactive are those of the source.

One may read the inhibition as the share of the control response that was lost under treatment. As to `O=C1NC(=O)/C(=C/c2ccc([N+](=O)[O-])cc2)N1`, the inhibition in the experiment on Dengue virus amounted to 26%. The inhibition result at Prothrombin (Bos taurus), in the experiment on Escherichia coli [1] and in the experiment on Escherichia coli [2] was “inactive” throughout.

Consider `COc1ccc(/C=C2\SC(=O)NC2=O)cc1`, for which the inhibition in the experiment with Dengue virus turned out to be 19%; against Prothrombin (Bos taurus), 32%; in the experiment on Escherichia coli [1], 84%; in the experiment on Escherichia coli [2], 11%.

With `O=C1NC(=S)N/C1=C\c1cc2ccccc2[nH]1`, the inhibition in the experiment with Dengue virus is 44%; against Prothrombin (Bos taurus) it was 23%; with Escherichia coli [1], 15%. Further, the inhibition result in the experiment on Escherichia coli [2] was “inactive”.

Turning to `O=C1NC(=O)/C(=C/c2c(F)c(F)c(F)c(F)c2F)N1`, the inhibition with Dengue virus is 14%; against Prothrombin (Bos taurus), 18%; with Escherichia coli [1], 18%. Further, the inhibition entry in the experiment on Escherichia coli [2] was “inactive”.

`CCCC/C=C1\NC(=S)NC1=O`: the inhibition is 25% in the experiment with Dengue virus, 14% on Prothrombin (Bos taurus), 11% in the experiment with Escherichia coli [1] and 66% in the experiment with Escherichia coli [2].

As to `O=C1NC(=S)N/C1=C\C1CCCCC1`, the inhibition with Dengue virus was 30%; against Prothrombin (Bos taurus), 18%; in the experiment with Escherichia coli [1], 16%; in the experiment on Escherichia coli [2], 20%.

For `O=C1NC(=S)S/C1=C\c1sccc1Br`, the inhibition turned out to be 60% in the experiment with Dengue virus, 24% against Prothrombin (Bos taurus) and 20% with Escherichia coli [1]. Also, in the experiment with Escherichia coli [2], the inhibition entry is “inactive”.

Regarding `COc1ccc(/C=C/C=C2\SC(=S)NC2=O)cc1`, the inhibition amounted to 51% in the experiment with Dengue virus, 20% at Prothrombin (Bos taurus), 62% in the experiment on Escherichia coli [1] and 12% in the experiment with Escherichia coli [2].

Take `O=C1NC(=O)C(Cc2ccccc2)S1` (stereo unspecified): the inhibition result with Dengue virus, at Prothrombin (Bos taurus), with Escherichia coli [1] and in the experiment on Escherichia coli [2] was “inactive” each time.

As for `CC(=O)N1C(=S)NC(=O)[C@H]1Cc1ccccc1`, the inhibition entry with Dengue virus, on Prothrombin (Bos taurus) and in the experiment on Escherichia coli [2] was “inactive” throughout. Besides, the inhibition with Escherichia coli [1] was 15%.

For the compound `O=C1NC(=O)/C(=C/c2ccccc2)N1`, the inhibition came to 38% with Dengue virus, 100% in the experiment on Escherichia coli [1] and 17% in the experiment with Escherichia coli [2]. Besides, on Prothrombin (Bos taurus), the inhibition result is “inactive”.

Take `O=C1NC(=O)/C(=C/c2ccc(Cl)cc2Cl)N1`: in the experiment with Dengue virus, the inhibition is 15%. Besides, the inhibition entry at Prothrombin (Bos taurus), in the experiment on Escherichia coli [1] and with Escherichia coli [2] was “inactive” each time.

As for `O=C1NC(=O)/C(=C/c2cccc(O)c2)N1`, the inhibition in the experiment with Dengue virus was determined as 27%; on Prothrombin (Bos taurus), 12%. The inhibition entry with Escherichia coli [1] and in the experiment with Escherichia coli [2] was “inactive” each time.

As to `O=C1NC(=S)S/C1=C\c1cccs1`, the results for the inhibition in the experiment on Dengue virus and against Prothrombin (Bos taurus) were 44% and 18%, respectively. The inhibition entry in the experiment with Escherichia coli [1] and in the experiment with Escherichia coli [2] was “inactive” in each case.

Regarding `O=C1CSC(=S)N1`, the inhibition in the experiment with Dengue virus is 14%. Further, the inhibition result on Prothrombin (Bos taurus), with Escherichia coli [1] and with Escherichia coli [2] was “inactive” in each case.

`O=C1NC(=O)/C(=C/c2c(F)c(F)c(F)c(F)c2F)S1`: the inhibition in the experiment on Dengue virus amounted to 12%. In addition, the inhibition result at Prothrombin (Bos taurus), with Escherichia coli [1] and with Escherichia coli [2] was “inactive” throughout.

On to `O=C1NC(=S)N/C1=C\c1c[nH]c2ccccc12`, for which the figures for the inhibition in the experiment on Dengue virus, against Prothrombin (Bos taurus) and in the experiment on Escherichia coli [1] were 55%, 22% and 77%, respectively. For the same compound, the inhibition entry with Escherichia coli [2] is “inactive”.

For the compound `C/C(=C1/SC(=O)NC1=O)c1ccc2ccccc2c1`, the inhibition in the experiment on Dengue virus is 30%; against Prothrombin (Bos taurus) it was 20%; in the experiment with Escherichia coli [2] it was 12%. Also, in the experiment on Escherichia coli [1], the inhibition result was “inactive”.

Turning to `O=C1NC(=O)/C(=C2\CCOc3ccccc32)S1`, the inhibition in the experiment with Dengue virus was determined as 35%; in the experiment on Escherichia coli [2] it was 11%. In addition, the inhibition result on Prothrombin (Bos taurus) and with Escherichia coli [1] was “inactive” each time.

As for `O=C1NC(=S)S/C1=C\c1c[nH]c2ccccc12`, the results for the inhibition in the experiment with Dengue virus and on Prothrombin (Bos taurus) were 44% and 26%, respectively. For the same compound, the inhibition result with Escherichia coli [1] and in the experiment on Escherichia coli [2] was “inactive” throughout.

With `O=C1NC(=S)S/C1=C\c1c(F)c(F)c(F)c(F)c1F`, the inhibition stood at 27% in the experiment on Dengue virus and 25% against Prothrombin (Bos taurus). In addition, the inhibition entry in the experiment on Escherichia coli [1] and in the experiment on Escherichia coli [2] was “inactive” each time.

In the case of `O=C1NC(=O)/C(=C/c2c[nH]c3ccccc23)S1`, the inhibition in the experiment with Dengue virus was 26%; at Prothrombin (Bos taurus), 23%; in the experiment with Escherichia coli [2], 10%. Further, the inhibition result with Escherichia coli [1] was “inactive”.

Regarding `O=C1NC(=O)/C(=C/c2ccc(O)c(O)c2)N1`, the inhibition in the experiment on Dengue virus is 37%; against Prothrombin (Bos taurus), 32%; with Escherichia coli [1], 70%; in the experiment with Escherichia coli [2], 100%.

Turning to `O=C1NC(=S)N/C1=C\c1ccc(O)c(O)c1`, the inhibition is 36% in the experiment on Dengue virus, 23% on Prothrombin (Bos taurus), 46% in the experiment on Escherichia coli [1] and 86% in the experiment with Escherichia coli [2].

For the compound `O=C1NC(=S)S/C1=C\c1ccc([N+](=O)[O-])cc1`, the inhibition in the experiment on Dengue virus came to 46%; against Prothrombin (Bos taurus), 25%; in the experiment with Escherichia coli [1], 65%; with Escherichia coli [2], 11%.

For `O=C1NC(=O)/C(=C/C2CCCCC2)S1`, in the experiment with Dengue virus, the inhibition was found to be 25%. Besides, the inhibition result at Prothrombin (Bos taurus), in the experiment on Escherichia coli [1] and in the experiment with Escherichia coli [2] was “inactive” in each case.

Take `O=C1NC(=S)S/C1=C\c1sccc1Cl`: the results for the inhibition in the experiment with Dengue virus, at Prothrombin (Bos taurus) and with Escherichia coli [1] were 47%, 28% and 43%, respectively. Further, the inhibition result in the experiment on Escherichia coli [2] is “inactive”.

Regarding `CC(C)C[C@@H]1NC(=S)NC1=O`, the inhibition result with Dengue virus, at Prothrombin (Bos taurus) and with Escherichia coli [2] was “inactive” in each case. In the experiment with Escherichia coli [1], the inhibition amounted to 20%.

With `O=C1NC(=S)S/C1=C1/CCOc2ccccc21`, the inhibition is 44% in the experiment with Dengue virus and 18% on Prothrombin (Bos taurus). Further, the inhibition result in the experiment on Escherichia coli [1] and in the experiment with Escherichia coli [2] was “inactive” in each case.

Consider `O=C1CNC(=O)N1`, for which the inhibition result in the experiment on Dengue virus, at Prothrombin (Bos taurus), in the experiment on Escherichia coli [1] and in the experiment on Escherichia coli [2] was “inactive” in each case.

As for `CCCC/C=C/C1NC(=S)NC1=O` (stereo unspecified), the inhibition result in the experiment on Dengue virus and in the experiment on Escherichia coli [2] was “inactive” throughout. Further, the inhibition on Prothrombin (Bos taurus) is 10%; with Escherichia coli [1], 64%.

`COc1ccc(/C=C/C=C2\SC(=O)NC2=O)cc1`: the figures for the inhibition in the experiment with Dengue virus, on Prothrombin (Bos taurus) and in the experiment on Escherichia coli [1] were 18%, 11% and 13%, respectively. Also, the inhibition result in the experiment on Escherichia coli [2] is “inactive”.

As for `O=C1NC(=S)S/C1=C\c1cc(Br)cs1`, the inhibition came to 47% in the experiment on Dengue virus, 21% on Prothrombin (Bos taurus) and 18% in the experiment on Escherichia coli [1]. Moreover, the inhibition entry with Escherichia coli [2] is “inactive”.

Take `COc1cc(/C=C2\SC(=S)NC2=O)ccc1O`: the inhibition was 42% in the experiment on Dengue virus, 32% on Prothrombin (Bos taurus), 66% with Escherichia coli [1] and 12% with Escherichia coli [2].

For the origin of these results see ChEMBL document CHEMBL1955761, “Privileged scaffolds or promiscuous binders: a comparative study on rhodanines and related heterocycles in medicinal chemistry” (J Med Chem, 2012).
